# ABHD5-PLIN5 inh: inhibitors of human ABHD5-perilipin-5 interaction; Q00G26+Q8WTS1; Split G. princeps luciferase complementation, luminescence, 4 h; inhibition, % at 4 µM; hit rate 0.78% among 360,000; AID 602281;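 active means inhibition above the mean inhibition across every tested compound plus 3 SD, cut at about 22% in these data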
# TLR9-MyD88 inh: inhibitors of human TLR9-MyD88 binding. AID 504734. CHO BLA complementation TLR9-MyD88, CCF4 FRET ratio. inhibition, % at 4.98 µM. hit rate 0.21% among 340,000;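 active means inhibition above the mean over all tested compounds plus 3 SD, cut at about 21% in these data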
# NOD2 RIPK2 PPI: blocks binding of human NOD2 to RIPK2; O43353; CHO BLA complementation NOD2-RIPK2, CCF4 ratio; inhibition, % at 4.98 µM; hit rate 0.38% among 360,000; AID 624267; in the data active means inhibition above about 21%
# Target sequence (O43353 whole entry, looked up): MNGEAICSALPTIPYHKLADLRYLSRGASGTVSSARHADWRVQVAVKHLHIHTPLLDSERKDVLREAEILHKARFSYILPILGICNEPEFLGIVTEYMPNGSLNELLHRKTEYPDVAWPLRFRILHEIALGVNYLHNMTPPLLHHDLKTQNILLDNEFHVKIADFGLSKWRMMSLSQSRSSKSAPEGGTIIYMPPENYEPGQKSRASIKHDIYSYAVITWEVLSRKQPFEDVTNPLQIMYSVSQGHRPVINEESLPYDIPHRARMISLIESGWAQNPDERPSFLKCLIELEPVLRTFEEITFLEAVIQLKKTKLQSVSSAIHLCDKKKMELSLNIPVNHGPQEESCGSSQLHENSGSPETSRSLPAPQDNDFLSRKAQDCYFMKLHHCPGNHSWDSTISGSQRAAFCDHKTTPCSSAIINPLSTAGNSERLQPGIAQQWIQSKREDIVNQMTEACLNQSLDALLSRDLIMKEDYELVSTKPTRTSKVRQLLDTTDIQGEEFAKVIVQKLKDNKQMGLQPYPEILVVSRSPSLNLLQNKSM
# Dynein transport: blocks dynein driven cargo transport along microtubules; 3617.4 mouse cells, GR-EGFP nuclear translocation imaging; test concentration mostly 20 µM; stimulated with dexamethasone, 1 µM; active compounds read low; z-score, hits read low; hit rate 0.47% among 220,000;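 active means plate z-score of nuclear minus cytoplasmic receptor signal below a set negative limit, without overly bright fluorescence or cell loss, cut at about -3.5 in these data, passing the limit was not always enough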;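 further: z-score of nuclear minus cytoplasmic ring GR-EGFP intensity difference per well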
#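 Buffer or medium: tet-free, stripped-serum medium; Also added: dexamethasone, 1.0 µM final; Technique: high-content fluorescence imaging after fixation; Times: 48 h induction, 1 h compound, 30 min dex at 37 °C; Read-out: per-cell GR-EGFP intensity, nucleus versus surrounding cytoplasmic ring, well-averaged.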
# B2AR ag: human beta-2 adrenergic receptor agonism by FAP; response, % (concentration not given with the values); Am2.2-beta2AR cells, FAP receptor internalization, flow cytometry; hit rate 0.43% among 340,000;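 active means response above a set limit, near 3 SD of response in nonfluorescent compounds, cut at about 42% in these data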
# TLR4 MyD88 comp: inhibitors of human TLR4-MyD88 binding; O00206+Q99836; HeLa CL3-4 TLR4/MyD88 BLA complementation, FRET ratio; inhibition, % at 8.4 µM; hit rate 0.18% among 200,000; in the data active means inhibition above about 25%
# B2AR ag CP1: human beta-2 adrenergic receptor agonism, cherry pick. shares compounds with B2AR ag. Am2.2-beta2AR cells, FAP surface receptor, flow cytometry; active compounds read low. percent response (surface receptor), % at 10 µM. hit rate 25% among 1,100. AID 540358;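 active means surface receptor percent response at or below 58%, roughly 3 SD from nonfluorescent compounds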
# B2AR FAP counter: flagged in Am2.2 fluorescence counterscreen for beta-2AR agonists; Am2.2 cells, FAP fluorogen flow cytometry; active compounds read low; shares compounds with B2AR ag; calls only at 10 µM; AID 588765; 1,100 tested, under 10 active;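 active means percent response below a set limit in fluorescence channel 1 and below 50% in channel 8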
# Hits are given with their value; i = inactive; nt = no result given. Shown are actives, neighbours in structure and some others; about 1.6% of the full set was active somewhere.
SMILES,ABHD5-PLIN5 inh,TLR9-MyD88 inh,NOD2 RIPK2 PPI,Dynein transport,B2AR ag,TLR4 MyD88 comp,B2AR ag CP1,B2AR FAP counter
Cc1nc(SCc2nc3c([N+](=O)[O-])cccc3[nH]2)c2oc3ccccc3c2n1,i,i,i,nt,52,nt,i,i
C#CCOCCOCCOCCNc1nc(N2CCN(C(=O)[C@H]([C@@H](C)CC)n3cc(CCCN=C(N)N)nn3)CC2)nc(N2CCN(C(=O)[C@H]([C@@H](C)CC)n3cc(CCCN=C(N)N)nn3)CC2)n1,nt,nt,nt,i,nt,i,nt,nt
COc1ccc(Cl)cc1C(=O)N1CCN(c2ccccn2)CC1,i,i,i,i,52,i,i,i
CCOC(=O)CSc1ccc(-c2nc3ccccc3[nH]2)cn1,i,i,i,i,46,i,i,i
Cc1cccc(NC(=O)c2cc([N+](=O)[O-])ccc2Cl)c1O,i,i,i,i,i,i,nt,nt
Cc1ccc(Sc2ncccc2COC(=O)Nc2c(C)cccc2C)cc1,i,i,i,i,63,i,i,i
Cc1ccccc1OCc1nc(-c2ccc(NC(=O)c3ccc4c(c3)OCO4)cc2)no1,i,i,i,i,i,i,i,i
Cc1ccccc1OCc1nc(-c2ccc(NC(=O)c3ccco3)cc2)no1,i,i,i,i,i,i,i,i
O=C(NCc1ccc(Cl)cc1Cl)Nc1nc([C@@H]2O[C@H](CO)[C@@H](O)[C@H](O)[C@H]2O)cs1,i,nt,i,nt,nt,nt,nt,nt
C[C@H]1CN([C@@H](C)CO)C(=O)CCCn2nncc2CO[C@H]1CN(C)C(=O)c1ccc2ccn(C)c2c1,i,i,i,nt,nt,nt,nt,nt
N=c1c2c(ncn1CCCO)Oc1c(ccc3ccccc13)C2c1ccccc1 (configuration not stated),i,i,i,i,i,nt,nt,nt
COCc1nnc(NC(=O)C(C)C)s1,i,i,i,i,53,i,i,i
CCOC(=O)C1CCN(C(=O)COC(=O)c2ccccc2C(=O)c2ccc(Cl)cc2)CC1,i,i,i,nt,i,nt,i,i
Cc1ccc(Sc2ccc([N+](=O)[O-])cc2[N+](=O)[O-])nc1,i,i,i,i,i,i,nt,nt
CCCn1nnc(NC(=O)/C=C/c2ccco2)n1,i,i,i,i,i,nt,nt,nt
CCOc1cccc(C(=O)Nc2ccc3oc(-c4cccnc4)nc3c2)c1,i,i,i,i,i,nt,i,i
CC(=O)Nc1ccc(S(=O)(=O)N2CCCCC2c2cccnc2)cc1 (configuration not stated),i,i,i,i,i,i,21,i
CC(=O)c1ccc(OCc2cc(C(=O)N(C)CCOc3ccc(C)cc3)no2)cc1,i,i,i,nt,86,nt,20,i
CCCCCCCCCCOC(=O)Cn1c(COc2ccccc2)[n+](C)c2ccccc21,i,i,i,nt,i,nt,nt,nt
CC(=O)c1cccc(NC(=O)c2cccc(N3C(=O)c4ccccc4C3=O)c2)c1,i,i,i,nt,i,nt,i,i
COc1ccc(/C=C2\SC(N3CCc4ccccc4C3)=NC2=O)cc1,i,i,i,i,i,i,nt,nt
O=S1(=O)C[C@H](N2CCC(Cc3ccccc3)CC2)[C@@H](COCc2ccccc2)N1,i,nt,i,nt,nt,nt,nt,nt
Cc1ccc(C(=O)c2ccccc2C(=O)OCC(=O)N2C(C)CCCC2C)cc1 (configuration not stated),i,i,i,nt,i,nt,i,i
Nc1[nH]c(C(=O)c2ccccc2)c(-c2ccccc2C(F)(F)F)c1C(=O)NCc1cccc2ccccc12,i,nt,i,nt,nt,nt,nt,nt
O=[N+]([O-])/C(Cl)=C(/NCCO)C(Cl)=C(Cl)Cl,i,i,i,nt,i,nt,nt,nt
SMILES,ABHD5-PLIN5 inh,TLR9-MyD88 inh,NOD2 RIPK2 PPI,Dynein transport,B2AR ag,TLR4 MyD88 comp,B2AR ag CP1,B2AR FAP counter
O=C(Nc1cccc(OC(F)(F)F)c1)[C@@H]1O[C@H](CO)[C@H](O)[C@H](O)[C@H]1O,i,nt,i,nt,nt,nt,nt,nt
CC(C)c1ccc(/C=C/C(=O)Nc2nc3ccc([N+](=O)[O-])cc3s2)cc1,i,i,i,i,i,i,nt,nt
Oc1ccc(F)c(CN2CCN(c3ncc(Cc4ccccc4)cn3)CC2)c1,i,nt,i,nt,nt,nt,nt,nt
COCCn1c(=S)[nH]c2ccc(N(C)C)cc2c1=O,i,i,i,i,45,i,i,i
O=C(NCCO)c1ccc2nc(-c3ccco3)c(-c3ccco3)nc2c1,i,i,i,i,i,i,nt,nt
COC(=O)c1ccc(CN2CCC(Oc3ccc(C(=O)N4CCCCC4)cc3)CC2)cc1,i,i,i,nt,i,nt,i,i
CC(=O)Nc1cc(S(=O)(=O)Nc2ccccc2)c(C)cc1C,i,i,i,i,47,i,i,i
N#C/C(C(=O)NCc1ccco1)=C1/SC(Cc2ccc(Cl)cc2)C(=O)N1c1ccccc1 (configuration not stated),i,i,i,i,i,i,nt,nt
COCCCNC(=O)c1cc(-c2cccnc2)nc2ccc(S(=O)(=O)N3CCCCCC3)cc12,i,i,i,nt,i,nt,i,i
CN1C(=O)/C(=C/c2cccc([N+](=O)[O-])c2)C(=O)N1c1ccccc1,i,i,i,nt,i,nt,nt,nt
CCN(CC)S(=O)(=O)c1cccc(-n2c(O)c(C=Nc3ccccc3C(=O)O)c3ccccc3c2=O)c1,i,i,i,i,47,nt,i,i
NC(=O)CC(NC(=O)Cc1cccc2ccccc12)c1ccc(NCCCN2CCCC2=O)c([N+](=O)[O-])c1 (configuration not stated),i,i,i,nt,103,nt,17,i
c1nc(NCCN2CCOCC2)c2sc3nc(N4CCOCC4)c4c(c3c2n1)CCC4,i,i,i,i,46,i,57,i
Cc1ccc2c(c1)C(=O)C(=O)N2Cc1ccc(F)cc1,i,i,i,nt,i,nt,nt,nt
COc1ccc(N/C=C\C(=O)c2ccc3ccccc3c2)cc1,i,i,i,nt,i,nt,nt,nt
CCSc1nc2ccccc2n1C(=O)c1ccc(S(=O)(=O)N2CCCCCC2)cc1,i,i,i,i,53,i,57,i
CC1CCN(C(=O)COC(=O)c2ccccc2C(=O)c2ccccc2)CC1,i,i,i,nt,i,nt,i,i
C#CCOCCOCCOCCNc1nc(N2CCN(C(=O)Cn3cc(CCCN=C(N)N)nn3)CC2)nc(N2CCN(C(=O)[C@H]([C@@H](C)CC)n3cc(CCCCN)nn3)CC2)n1,i,i,i,nt,i,nt,nt,nt
CCCCn1nnnc1C1(C)CCC(=O)N1Cc1cccnc1 (configuration not stated),i,nt,i,nt,nt,nt,nt,nt
COc1ccc(N2N=NN(C(C)C)C2=C(Cl)c2nnnn2-c2ccc(OC)cc2)cc1,i,i,i,nt,i,nt,nt,nt
O=Cc1ccc(O)c2ncccc12,i,i,i,i,i,nt,i,i
CCCCCCCCCCOC(=O)Cn1c(COc2ccc(OC)cc2)[n+](C)c2ccccc21,i,i,i,nt,i,nt,i,i
CCCCNc1c(CCc2ccccc2)nc2nc(C)cc(C)n12,i,nt,i,nt,nt,nt,nt,nt

# Screens from PubChem.
